# In ChEMBL document CHEMBL4304756, “Second-Generation Tryptamine Derivatives Potently Sensitize Colistin Resistant Bacteria to Colistin” (ACS Med Chem Lett, 2019):
# Active and inactive are the calls of the source. The rule behind the calls is not given here.
# Tests used:
# Acinetobacter baumannii [1] = test: Potentiation of colistin-induced antibacterial activity against Acinetobacter baumannii 17978 harbouring mcr-1 gene assessed as colistin sensitization activity at 30 uM incubated for 16 hrs by broth microdilution method; assay type: functional, organism-based
# Acinetobacter baumannii [2] = test: Potentiation of colistin-induced antibacterial activity against Acinetobacter baumannii 17978 assessed as colistin MIC at 50 uM incubated for 16 hrs by broth microdilution method (reference value: 2 ug/ml); assay type: functional; settings: Acinetobacter baumannii, 17978, 16 h
# [3] = Cytotoxicity against mouse 4T1 cells assessed as reduction in cell viability in presence of 1 ug/ml colistin incubated for 18 hrs by MTT assay; assay type: cell-based
# Outline: (§1)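 4T1 mouse mammary tumor cells exposed to compound for 18 h, alone or together with colistin at 1 μg/mL. Medium then aspirated and replaced with 0.5 mg/mL MTT in culture medium for colorimetric viability read-out. CT50 taken as the concentration giving 50% cell viability.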
# Acinetobacter baumannii [4] = test: Antivirulence activity in Acinetobacter baumannii 4106 infected Galleria mellonella larvae model assessed as survival rate in presence of colistin at 50 mg/kg measured at 24 hrs interval over 4 days (reference value: 7 %); assay type: functional
# Outline: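 A. baumannii 4106 was given to Galleria mellonella larvae at 6 × 10^5 CFU, the lethal inoculum found by dose escalation. Larvae were treated with colistin 50 mg/kg, adjuvant 50 mg/kg, colistin plus adjuvant (50 mg/kg each), or tigecycline 100 mg/kg as positive control. Survival was scored out to day 4.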
# Acinetobacter baumannii [5] = test: Potentiation of colistin-induced antibacterial activity against Acinetobacter baumannii 4106 assessed as reduction in colistin MIC at 7.5 uM incubated for 16 hrs by broth microdilution method (reference value: 1024 ug/ml); assay type: functional; settings: Acinetobacter baumannii, 4106, 16 h
# Outline: (§2)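 Colistin MIC was measured against chromosomally colistin-resistant strains (K. pneumoniae B9, C3; A. baumannii 4106, among four strains) with adjuvant at fixed levels from 20 μM down to 7.5 μM. Fold reduction was reported against colistin alone, with the CLSI breakpoint taken as ≤2 μg/mL.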
# Acinetobacter baumannii [6] = test: Potentiation of colistin-induced antibacterial activity against Acinetobacter baumannii 17978 harbouring mcr-1 gene assessed as reduction in colistin MIC at 5 uM incubated for 16 hrs by broth microdilution method (reference value: 16 ug/ml); assay type: functional; settings: Acinetobacter baumannii, 17978, 16 h
# Outline: (§3)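 For the dose-response, colistin MIC was measured against mcr-1 plasmid-bearing E. coli, K. pneumoniae and A. baumannii while the adjuvant concentration was lowered stepwise (30, 15 μM, down to 5 μM). The aim was to find where the MIC rose above the 2 μg/mL CLSI susceptibility breakpoint.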
# Klebsiella pneumoniae [7] = test: Potentiation of colistin-induced antibacterial activity against Klebsiella pneumoniae C3 assessed as reduction in colistin MIC at 5 uM incubated for 16 hrs by broth microdilution method (reference value: 512 ug/ml); assay type: functional; settings: C3, 16 h
# Acinetobacter baumannii [8] = test: Potentiation of colistin-induced antibacterial activity against Acinetobacter baumannii 4106 assessed as reduction in colistin MIC at 10 uM incubated for 16 hrs by broth microdilution method (reference value: 1024 ug/ml); assay type: functional; settings: Acinetobacter baumannii, 4106, 16 h
# Klebsiella pneumoniae [9] = test: Potentiation of colistin-induced antibacterial activity against Klebsiella pneumoniae C3 assessed as reduction in colistin MIC at 20 uM incubated for 16 hrs by broth microdilution method (reference value: 512 ug/ml); assay type: functional; settings: C3, 16 h; outline: as §2
# [10] = Hemolytic activity in sheep RBC at 200 uM incubated for 1 hr by UV spectrophotometry; assay type: ADME, cell-based, Ovis aries, Erythrocyte; settings: sheep red blood cells (erythrocytes), read-out: Activity
# Outline: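 Red blood cells exposed to compound at 200 μM, with percent cell lysis recorded.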
# Acinetobacter baumannii [11] = test: Potentiation of colistin-induced antibacterial activity against Acinetobacter baumannii 4106 assessed as reduction in colistin MIC at 20 uM incubated for 16 hrs by broth microdilution method (reference value: 1024 ug/ml); assay type: functional; settings: Acinetobacter baumannii, 4106, 16 h
# Acinetobacter baumannii [12] = test: Potentiation of colistin-induced antibacterial activity against Acinetobacter baumannii 4106 assessed as reduction in colistin MIC at 5 uM incubated for 16 hrs by broth microdilution method (reference value: 1024 ug/ml); assay type: functional; settings: Acinetobacter baumannii, 4106, 16 h
# Acinetobacter baumannii [13] = test: Potentiation of colistin-induced antibacterial activity against Acinetobacter baumannii 17978 harbouring mcr-1 gene assessed as reduction in colistin MIC at 15 uM incubated for 16 hrs by broth microdilution method; assay type: functional, organism-based; outline: as §3
# Acinetobacter baumannii [14] = test: Potentiation of colistin-induced antibacterial activity against Acinetobacter baumannii 4106 assessed as reduction in colistin MIC at 15 uM incubated for 16 hrs by broth microdilution method (reference value: 1024 ug/ml); assay type: functional; settings: Acinetobacter baumannii, 4106, 16 h
# Escherichia coli [15] = test: Potentiation of colistin-induced antibacterial activity against Escherichia coli YD626 assessed as colistin MIC at 50 uM incubated for 16 hrs by broth microdilution method (reference value: 1 ug/ml); assay type: functional; settings: YD626, 16 h
# Klebsiella pneumoniae [16] = test: Potentiation of colistin-induced antibacterial activity against Klebsiella pneumoniae C3 assessed as reduction in colistin MIC at 10 uM incubated for 16 hrs by broth microdilution method (reference value: 512 ug/ml); assay type: functional; settings: C3, 16 h
# Klebsiella pneumoniae [17] = test: Potentiation of colistin-induced antibacterial activity against Klebsiella pneumoniae 2210291 harbouring mcr-1 gene assessed as reduction in colistin MIC at 5 uM incubated for 16 hrs by broth microdilution method (reference value: 16 ug/ml); assay type: functional; settings: Klebsiella pneumoniae, 2210291, 16 h; outline: as §3
# Klebsiella pneumoniae [18] = test: Potentiation of colistin-induced antibacterial activity against Klebsiella pneumoniae B9 assessed as reduction in colistin MIC at 15 uM incubated for 16 hrs by broth microdilution method (reference value: 512 ug/ml); assay type: functional; settings: B9, 16 h
# Klebsiella pneumoniae [19] = test: Potentiation of colistin-induced antibacterial activity against Klebsiella pneumoniae 2210291 harbouring mcr-1 gene assessed as colistin MIC at 50 uM incubated for 16 hrs by broth microdilution method (reference value: 16 ug/ml); assay type: functional; settings: Klebsiella pneumoniae, 2210291, 16 h
# Acinetobacter baumannii [20] = test: Potentiation of colistin-induced antibacterial activity against Acinetobacter baumannii 3941 assessed as reduction in colistin MIC at 10 uM incubated for 16 hrs by broth microdilution method (reference value: 512 ug/ml); assay type: functional; settings: Acinetobacter baumannii, 3941, 16 h
# Acinetobacter baumannii [21] = test: Potentiation of colistin-induced antibacterial activity against Acinetobacter baumannii 17978 harbouring mcr-1 gene assessed as colistin MIC at 50 uM incubated for 16 hrs by broth microdilution method (reference value: 16 ug/ml); assay type: functional; settings: Acinetobacter baumannii, 17978, 16 h
# Acinetobacter baumannii [22] = test: Potentiation of colistin-induced antibacterial activity against Acinetobacter baumannii 3941 assessed as reduction in colistin MIC at 15 uM incubated for 16 hrs by broth microdilution method (reference value: 512 ug/ml); assay type: functional; settings: Acinetobacter baumannii, 3941, 16 h
# Escherichia coli [23] = test: Potentiation of colistin-induced antibacterial activity against Escherichia coli YD626 harbouring mcr-1 gene assessed as reduction in colistin MIC at 15 uM incubated for 16 hrs by broth microdilution method; assay type: functional, organism-based; outline: as §3
# Acinetobacter baumannii [24] = test: Potentiation of colistin-induced antibacterial activity against Acinetobacter baumannii 3941 assessed as reduction in colistin MIC at 20 uM incubated for 16 hrs by broth microdilution method (reference value: 512 ug/ml); assay type: functional; settings: Acinetobacter baumannii, 3941, 16 h
# Acinetobacter baumannii [25] = test: Potentiation of colistin-induced antibacterial activity against Acinetobacter baumannii 3941 assessed as reduction in colistin MIC at 7.5 uM incubated for 16 hrs by broth microdilution method (reference value: 512 ug/ml); assay type: functional; settings: Acinetobacter baumannii, 3941, 16 h
# [26] = Cytotoxicity against mouse 4T1 cells assessed as reduction in cell viability incubated for 18 hrs by MTT assay; assay type: cell-based; outline: as §1
smiles,measurement,setting,value
O=C(NCCc1c[nH]c2ccc(Br)cc12)Nc1cc(Cl)c(Br)c(Cl)c1,Activity,Acinetobacter baumannii [1],Active
same,MIC,Acinetobacter baumannii [2],0.5 µg/mL
same,CC50 at 18 h,[3],64.9 µM
same,Activity,Acinetobacter baumannii [4],47%
same,MIC,Acinetobacter baumannii [5],1 µg/mL
same,MIC,Acinetobacter baumannii [6],1 µg/mL
same,MIC,Klebsiella pneumoniae [7],4 µg/mL
same,MIC,Acinetobacter baumannii [8],1 µg/mL
same,MIC,Klebsiella pneumoniae [9],0.5 µg/mL
same,"hemolysis at 1 h, 200 µM",[10],< 2.5%
same,MIC,Acinetobacter baumannii [11],≤ 0.5 µg/mL
same,MIC,Acinetobacter baumannii [12],4 µg/mL
same,Activity,Acinetobacter baumannii [13],Active
same,MIC,Acinetobacter baumannii [14],≤ 0.5 µg/mL
same,MIC,Escherichia coli [15],0.25 µg/mL
same,MIC,Klebsiella pneumoniae [16],1 µg/mL
same,MIC,Klebsiella pneumoniae [17],2 µg/mL
same,MIC,Klebsiella pneumoniae [18],≤ 0.25 µg/mL
same,MIC,Klebsiella pneumoniae [19],0.5 µg/mL
same,MIC,Acinetobacter baumannii [20],4 µg/mL
same,MIC,Acinetobacter baumannii [21],0.5 µg/mL
same,MIC,Acinetobacter baumannii [22],4 µg/mL
same,Activity,Escherichia coli [23],Active
same,MIC,Acinetobacter baumannii [24],2 µg/mL
same,MIC,Acinetobacter baumannii [25],16 µg/mL
same,CC50 at 18 h,[26],94.1 µM
